Compound activity: PubChem BioAssay, Johns Hopkins Ion Channel Center
A selection: hits, their analogues and other compounds. The true share with any hit is near 3.1%.
KCNQ1 act – potentiators or activators of KCNQ1 channel, primary screen, cell-based, thallium flux, high-throughput; Potassium voltage-gated channel subfamily KQT member 1 (Homo sapiens), P51787; CHO-K1 KCNQ1, thallium flux FluxOR fluorescence; stronger effect = higher value; B-score at 10 µM; actives 0.35% (n = 310,000);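 active means fluorescence ratio B-score, a plate-corrected score, at least three library SD, with initial intensity B-score within 5 SD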
Target sequence (P51787 whole entry, looked up): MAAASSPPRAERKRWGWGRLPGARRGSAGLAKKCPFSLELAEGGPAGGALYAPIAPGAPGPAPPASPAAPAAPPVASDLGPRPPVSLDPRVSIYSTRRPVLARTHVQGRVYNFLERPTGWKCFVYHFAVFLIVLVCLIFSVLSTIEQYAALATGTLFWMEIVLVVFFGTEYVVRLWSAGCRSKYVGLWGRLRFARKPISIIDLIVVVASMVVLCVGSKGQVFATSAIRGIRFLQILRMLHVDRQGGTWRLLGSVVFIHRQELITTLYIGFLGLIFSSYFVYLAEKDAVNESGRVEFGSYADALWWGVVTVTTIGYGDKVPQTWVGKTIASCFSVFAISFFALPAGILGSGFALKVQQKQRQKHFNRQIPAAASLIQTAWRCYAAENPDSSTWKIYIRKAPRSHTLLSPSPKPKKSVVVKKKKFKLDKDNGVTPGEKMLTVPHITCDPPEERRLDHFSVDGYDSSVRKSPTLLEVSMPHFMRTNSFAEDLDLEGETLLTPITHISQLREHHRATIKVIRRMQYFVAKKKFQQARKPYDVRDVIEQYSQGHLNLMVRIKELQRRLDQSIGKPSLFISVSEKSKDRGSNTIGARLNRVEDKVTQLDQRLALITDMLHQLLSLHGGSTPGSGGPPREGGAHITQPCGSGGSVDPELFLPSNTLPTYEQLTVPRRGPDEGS
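assay system = CHO-K1 cells stably expressing KCNQ1 | medium = assay buffer, equal DMSO in all wells | timing = 37 °C overnight plating, 90-min dark dye load, 20-min compound pretreatment | measured by = kinetic FluxOR thallium fluorescence, 10-s 1-Hz baseline, 110-s post-stimulus read | measure = fluorescence change relative to baseline, converted to B score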
KCNK3 block – human KCNK3 channel inhibitors, primary screen, CHO cells, FluxOR thallium flux, B-score | B-score at 10 µM | FluxOR fluorescence; stronger effect = lower value | actives 0.84% (n = 340,000) | Potassium channel subfamily K member 3 (Homo sapiens), O14649;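 active means B-score under library mean minus 4 SD, starting fluorescence ratio at most library mean plus 5 SD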;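 further: more negative B-score means stronger inhibition of thallium flux through KCNK3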
KCNQ1 block – inhibitors of human KCNQ1 channel, primary screen, cell-based, thallium flux, high-throughput | actives 1.3% (n = 310,000) | CHO-K1 KCNQ1, FluxOR thallium flux fluorescence; stronger effect = higher value | B-score at 10 µM | Potassium voltage-gated channel subfamily KQT member 1 (Homo sapiens), P51787;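 active means compounds whose thallium flux B-score, printed positive for inhibition, exceeds three library SD while starting fluorescence stays within three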;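 further: channel opened by potassium depolarization with thallium stimulus after 20 min compound exposure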
hERG protect – hERG rescue from dofetilide block, primary screen, cell-based, CHO-hERG, FluxOR thallium flux, dofetilide IC70. dofetilide IC70 present. activation (rescue from dofetilide block), less the hit threshold, % at 10 µM. actives 0.51% (n = 310,000). AID 1511, 2009;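 active means activation above the mean of controls blocked by dofetilide plus 5 SD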;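 further: thallium influx through hERG after potassium depolarization seen as dye fluorescence rise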
KCNK9 block – KCNK9 potassium channel inhibitors, primary screen, HEK293 cells, thallium flux. Potassium channel subfamily K member 9 (Homo sapiens), Q9NPC2. FluxOR thallium flux fluorescence; stronger effect = lower value. B-score at 10 µM. actives 1.2% (n = 310,000). AID 488922, 2010;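 active means ratio B-score over 3 SD below the library mean, with starting fluorescence within 5 SD of its mean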;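 further: negative B-score means less thallium flux so channel inhibition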
Large screens that a line does not name were inactive.

O=C(Nc1cccc(S(=O)(=O)NC2=NCCC2)c1)c1cc(F)c(F)c(F)c1F	none (no result: KCNQ1 act, KCNQ1 block, hERG protect, KCNK9 block)
COC(=O)c1c[nH]c2c1-c1cc(C(=O)OCc3ccccc3)n(S(=O)(=O)c3ccc(C)cc3)c1C(=O)C2=O	none (no result: KCNQ1 act, KCNQ1 block, hERG protect, KCNK9 block)
CCOc1ccc(Br)cc1S(=O)(=O)Nc1ccc(C(=O)Nc2ccc(C)cc2)cc1	KCNK9 block -7.1
CCCC1C(=O)N(Cc2ccccc2)C(=O)CC1C (stereo unspecified)	none
COC(=O)c1cc(=O)n(Cc2ccco2)c(=Nc2ccc(F)c(Cl)c2)s1	KCNQ1 block 7
CC(=O)N(\C=C/C=C/C=C1\Sc2ccccc2C1=O)c1ccccc1	KCNQ1 block 7
Cc1cc(NC(=S)N(Cc2ccc(Br)cc2)Cc2ccc(C(=O)O)cc2)ccc1Cl	KCNK9 block -6.8
Fc1cccc(CO/N=C/c2c(-c3ccccc3)nc3ccc(Cl)cn23)c1	hERG protect 6.7, KCNK9 block -6.6
O=S(=O)(c1ccc(Cl)cc1)N1CCN(CCc2ccccc2)CC1	none
CCOC(=O)C1=NNC(C(=O)OCC)C1C(=O)OCC (stereo unspecified)	none (no result: KCNQ1 act, KCNQ1 block, hERG protect, KCNK9 block)
CC(=O)c1c(N2CCN(Cc3ccccc3)CC2)nc(=S)n(Cc2ccccc2)c1C	none
Cc1ccc(C(=O)N/N=C\c2ccc(Br)o2)o1	none
C=CCc1cccc(Cl)c1OCCON1C(=O)CCC1=O	none
O=C(CNCC1CCCCC1)Nc1ccc(OC(F)(F)F)cc1	KCNQ1 act 20
COc1ccc2cc1Oc1ccc(cc1)CC1c3c(cc(OC)c4c3Oc3cc5c(cc3O4)CCNC5C2)CCN1C (stereo unspecified)	KCNQ1 block 9
CN(c1ccccc1)S(=O)(=O)c1ccc(NC(=O)c2ccccc2)cc1	none
CC(C)Cn1c(N)c(C(=O)COC(=O)c2cnc(Cl)c(Cl)c2)c(=O)n(C)c1=O	KCNQ1 block 6
CC(=O)Nc1cccc(NC(=O)c2ccc3c(c2)CCN3S(=O)(=O)c2ccccc2)c1	none
O=C(Nc1ccc(C(=O)O)cc1)/C(=C\c1ccc2c(c1)OCO2)NC(=O)c1ccc(Br)cc1	KCNQ1 act 10
CC(C)c1ccc2c(c1)C(c1cccs1)=NNC(c1ccncc1)=N2	KCNK9 block -7.4
COc1ccccc1C=NNC(=O)c1ccccc1OCCOc1ccccc1	KCNK3 block -10.2 (no result: KCNQ1 act, KCNQ1 block, hERG protect, KCNK9 block)
CC(=O)Nc1ccc(NC(=O)CN(c2ccc([N+](=O)[O-])cc2)S(=O)(=O)c2ccccc2)cc1	none
CC1CCN(C(=O)CSc2nc3c(c(=O)n2C)SC(C)C3)CC1 (stereo unspecified)	none
O=C1c2c(Cl)c(Cl)c(Cl)c(Cl)c2C(=O)N1c1nccs1	none (no result: KCNQ1 act, KCNQ1 block, hERG protect, KCNK9 block)
CCCN(CCC)Cc1c(C(=O)N/N=C/C(C)=C\c2ccco2)nnn1-c1nonc1N	KCNQ1 act 16
CCN1CCN(Cc2cc(=O)oc3cc4c(cc23)CCC4)CC1	KCNQ1 block 8
O=C1CCC(=O)N1OCCOc1ccc(Cl)c2ccccc12	KCNQ1 block 6
CCOC(=O)C1=CN(Cc2cccc(-c3ccc4c(c3)OCO4)c2)S(=O)(=O)N(C)C1C (stereo unspecified)	none (no result: KCNQ1 act, KCNQ1 block, hERG protect, KCNK9 block)
CC(C)Cn1c(=O)c(C(=O)N/N=C/c2cccc(F)c2)c(O)c2ccccc21	KCNQ1 act 9
O=C(Nc1ccccc1F)C(=O)Nc1cccc2ccccc12	none
O=C(NC(=S)Nc1sc2c(c1C(=O)O)CCCC2)c1ccccc1	none
CCN(CC(=O)Nc1ccc(C)c(F)c1)CC(=O)NC(C)C	none
COCCCNC(=O)C[C@H]1C[C@H](C(=O)N2CCOCC2)[C@@]2(CCC3CCCC3)c3[nH]c4cc(CCC(=O)N(C)C)ccc4c3CCN2C1=O	none (no result: KCNQ1 act, KCNQ1 block, hERG protect, KCNK9 block)
Cc1ccc2c(c1)N(S(=O)(=O)c1ccc(F)cc1)C(C(C)(C)C)CO2 (stereo unspecified)	KCNQ1 block 7
O=C(CCC(=O)Nc1ccc(Br)cc1)N/N=C/c1ccc(O)cc1	none
CC(=O)c1cccc(NC(=O)CSc2nc(N3CCOCC3)nc(N3CCOCC3)n2)c1	none
CC(=O)Nc1ccc(NC(=O)c2cccc(C(=O)OC(C)C)n2)cc1	none
COc1cc(/C=C/c2ccc3c(Br)cc(Br)c(O)c3n2)ccc1O	hERG protect 4.7
Cc1cccc(CN2C(=O)NC(c3ccccc3)(c3ccccc3)C2=O)c1	none
Cc1ccc2c(c1)-c1cc(C)nn1C(c1ccc3c(c1)OCO3)N2 (stereo unspecified)	KCNK9 block -7.6
CCOC(=O)c1sc(=NC(=O)c2cccc(C)c2)n(C)c1C	hERG protect 5.7
CCc1ccc(NC2=CC(=O)CC(c3ccco3)C2)cc1 (stereo unspecified)	KCNK9 block -7
S=C(NCCC(c1ccccc1)c1ccccc1)Nc1cccc(Cl)c1	KCNQ1 block 9
CS(=O)(=O)c1ccc(C(=O)N2CCN(C(=O)c3ccco3)CC2)cc1	none (no result: KCNQ1 act, KCNQ1 block, hERG protect, KCNK9 block)
Cc1ccc(Nc2cc(C)nn2-c2nc(C)cc(=O)[nH]2)cc1	KCNQ1 act 32, hERG protect 20
O=C(N/N=C/c1c(O)n(-c2ccc(Cl)cn2)c(=O)c2ccccc12)c1ccncc1	KCNQ1 block 11, KCNK9 block -6.88
O=C(CC1C[C@H](C(=O)N2CCOCC2)[C@@]2(CCC3CCCC3)c3[nH]c4ccccc4c3CCN2C1=O)NCCc1ccccn1 (stereo partly specified)	none (no result: KCNQ1 act, KCNQ1 block, hERG protect, KCNK9 block)
O=C(Nc1ccc(O)c2c(=O)cc(-c3ccccc3Cl)oc12)c1ccccc1Cl	none
CS(=O)(=O)N(CC(=O)N1CCc2ccccc2C1)c1cccc(F)c1	hERG protect 11.4
C[C@@H](CC#N)CN1CC[C@H](C(C)(C)C)CCC1=O	hERG protect 5.0
O=c1c2ccccc2nc(-c2ccccc2Cl)n1O	none
O=C(COc1ncnc2ccc(Br)cc12)NC1CCCC1	none (no result: KCNQ1 act, KCNQ1 block, hERG protect, KCNK9 block)
Cc1nc2ccc(NC(=O)CSc3nnc(C)s3)cc2[nH]1	none
COC(=O)c1cc(NC(=O)c2cccc(C(F)(F)F)c2)c(=O)oc1C/C=N/OCc1cccc(Cl)c1Cl	KCNK3 block -11
CCOC(=O)C1=C(O)/C(=C/c2ccc(OCC(=O)O)c(OC)c2)SC1=Nc1ccc(OCC)cc1	none
CCN(CC)S(=O)(=O)c1ccc2c(c1)nc(SCC(=O)N(C)C1CCS(=O)(=O)C1)n2CC (stereo unspecified)	none
CCOC(=O)c1cc(-c2ccc(Cl)cc2)nc2onc(C)c12	KCNK9 block -8 (no result: KCNK3 block)
Cc1cc(NC(=O)CSc2ncnc3c2cnn3-c2ccccc2)no1	hERG protect 13.6
Cc1cccc(NCCC(=O)c2ccc([N+](=O)[O-])cc2)c1C	hERG protect 4.7
Cc1nc2ccccc2c2oc(C(=O)Nc3ccc(C(C)C)cc3)cc12	KCNQ1 block 9
COc1ccc(/C=N/NC(=O)c2cccc(NC(=O)c3ccccc3Cl)c2)cc1	none
